Measured values as given in ChEMBL document CHEMBL1155288, “Novel 1,2,3-thiadiazole derivatives as HIV-1 NNRTIs with improved potency: Synthesis and preliminary SAR studies” (Bioorg Med Chem, 2009).

How the values were obtained:
[1] = Selectivity index, ratio of CC50 for human MT4 cells to EC50 for HIV2 ROD; assay type: toxicity, cell-based; conditions: read-out: Ratio CC50/EC50
Method in brief: (§1)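 Ratio CC50/EC50. CC50 comes from mock-infected MT-4 cells and EC50 from HIV-1 IIIB- or HIV-2 ROD-infected MT-4 cells, both from the same 5-day MTT plates.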

[2] = test system: Human immunodeficiency virus 2; assay: Antiviral activity against HIV2 ROD infected in human MT4 cells after 5 days by MTT assay; assay type: functional, organism-based; conditions: Human immunodeficiency virus 2, ISOLATE ROD, MT4, 120 h
Method in brief: (§2)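 MT-4 cells (6 × 10^5 cells/mL) infected with HIV-1 IIIB or HIV-2 ROD at 100–300 CCID50. Serial fivefold compound dilutions were tested in triplicate wells. Viability was read by MTT reduction at 540 and 690 nm on day 5, using the median OD of three wells. EC50 is the concentration giving 50% protection from viral cytopathic effect.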

[3] = Selectivity index, ratio of CC50 for human MT4 cells to EC50 for HIV1 3B; assay type: toxicity, cell-based; conditions: read-out: Ratio CC50/EC50; method in brief: as §1
[4] = Cytotoxicity against human MT4 cells after 5 days by MTT assay; assay type: cell-based
Method in brief: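 Mock-infected MT-4 cells (6 × 10^5 cells/mL) received serial fivefold compound dilutions in triplicate wells, run in parallel with the infected series. After 5 days, viability was measured by MTT formazan absorbance at 540 and 690 nm, using the median OD of three wells. CC50 is the concentration reducing OD540 of the mock-infected control by 50%.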

[5] = test system: Human immunodeficiency virus 1; assay: Antiviral activity against HIV1 3B infected in human MT4 cells after 5 days by MTT assay; assay type: functional, organism-based; conditions: Human immunodeficiency virus 1, 3B, MT4, 120 h; method in brief: as §2

Cc1ccc2sc(NC(=O)CSc3snnc3-c3ccc(Br)cc3Br)nc2c1
selectivity ratio [1]: < 1
EC50 [2]: > 23.6 µM
selectivity ratio [3]: < 1
CC50 at 120 h [4]: 23.6 µM
EC50 [5]: > 23.6 µM

Cc1cccc(C)c1NC(=O)CSc1snnc1-c1ccc(Br)cc1Br
selectivity ratio [1]: < 1
EC50 [2]: > 199 µM
selectivity ratio [3]: < 1
CC50 at 120 h [4]: ≥ 199 µM
EC50 [5]: > 199 µM

O=C(CSc1snnc1-c1ccc(Br)cc1Br)Nc1ccccc1[N+](=O)[O-]
selectivity ratio [1]: ≥ 1
EC50 [2]: > 236 µM
selectivity ratio [3]: > 5840
CC50 at 120 h [4]: > 236 µM
EC50 [5]: 0.04 µM

Cc1ccccc1NC(=O)CSc1snnc1-c1ccc(Br)cc1Br
selectivity ratio [1]: < 1
EC50 [2]: > 202 µM
selectivity ratio [3]: 381
CC50 at 120 h [4]: 202 µM
EC50 [5]: 0.52 µM

O=C(CSc1snnc1-c1ccc(Br)cc1Br)Nc1ccccc1F
selectivity ratio [1]: < 1
EC50 [2]: > 27.8 µM
selectivity ratio [3]: > 195
CC50 at 120 h [4]: ≥ 27.8 µM
EC50 [5]: 0.14 µM

Cc1ccc(NC(=O)CSc2snnc2-c2ccc(Br)cc2Br)cc1
selectivity ratio [1]: < 1
EC50 [2]: > 24 µM
selectivity ratio [3]: 16
CC50 at 120 h [4]: 24 µM
EC50 [5]: 1.52 µM

O=C(CSc1snnc1-c1ccc(Br)cc1Br)Nc1ccccn1
selectivity ratio [1]: < 1
EC50 [2]: > 42.4 µM
selectivity ratio [3]: 36
CC50 at 120 h [4]: 42.4 µM
EC50 [5]: 1.17 µM

COC(=O)c1ccsc1NC(=O)CSc1snnc1-c1ccc(Br)cc1Br
selectivity ratio [1]: ≥ 1
EC50 [2]: > 228 µM
selectivity ratio [3]: > 57
CC50 at 120 h [4]: > 228 µM
EC50 [5]: 4.01 µM

O=C(CSc1snnc1-c1ccc(Br)cc1Br)Nc1cccnc1Cl
selectivity ratio [1]: ≥ 1
EC50 [2]: > 240 µM
selectivity ratio [3]: > 6460
CC50 at 120 h [4]: > 240 µM
EC50 [5]: 0.0364 µM

O=C(CSc1snnc1-c1ccc(Br)cc1Br)Nc1nccs1
selectivity ratio [1]: < 1
EC50 [2]: > 87.8 µM
selectivity ratio [3]: 19
CC50 at 120 h [4]: 87.8 µM
EC50 [5]: 4.53 µM

Cc1ccc(NC(=O)CSc2snnc2-c2ccc(Br)cc2Br)c([N+](=O)[O-])c1
selectivity ratio [1]: ≥ 1
EC50 [2]: > 230 µM
selectivity ratio [3]: > 2930
CC50 at 120 h [4]: > 230 µM
EC50 [5]: 0.079 µM

Cc1ccc(NC(=O)CSc2snnc2-c2ccc(Br)cc2Br)c(Br)c1
selectivity ratio [1]: ≥ 1
EC50 [2]: > 216 µM
selectivity ratio [3]: > 958
CC50 at 120 h [4]: > 216 µM
EC50 [5]: 0.22 µM

O=C(CSc1snnc1-c1ccc(Br)cc1Br)Nc1ccccc1
selectivity ratio [1]: < 1
EC50 [2]: > 24.8 µM
selectivity ratio [3]: 47
CC50 at 120 h [4]: 24.8 µM
EC50 [5]: 0.54 µM

O=C(CSc1snnc1-c1ccc(Br)cc1Br)Nc1ccccc1Cl
selectivity ratio [1]: > 1
EC50 [2]: ≥ 221 µM
selectivity ratio [3]: > 2900
CC50 at 120 h [4]: > 241 µM
EC50 [5]: 0.083 µM

Cc1cccc(NC(=O)CSc2snnc2-c2ccc(Br)cc2Br)c1C
selectivity ratio [1]: < 1
EC50 [2]: > 241 µM
selectivity ratio [3]: 166
CC50 at 120 h [4]: 241 µM
EC50 [5]: 1.44 µM

O=C(CSc1snnc1-c1ccc(Br)cc1Br)Nc1ccccc1Br
selectivity ratio [1]: > 1
EC50 [2]: 172 µM
selectivity ratio [3]: > 1790
CC50 at 120 h [4]: > 222 µM
EC50 [5]: 0.12 µM

O=C(CSc1snnc1-c1ccc(Br)cc1Br)Nc1ccc(Cl)cc1
selectivity ratio [1]: < 1
EC50 [2]: > 23.3 µM
selectivity ratio [3]: 11
CC50 at 120 h [4]: 23.3 µM
EC50 [5]: 2.19 µM

CC(=O)c1ccc(NC(=O)CSc2snnc2-c2ccc(Br)cc2Br)c(Br)c1
selectivity ratio [1]: ≥ 1
EC50 [2]: > 206 µM
selectivity ratio [3]: > 3550
CC50 at 120 h [4]: > 206 µM
EC50 [5]: 0.058 µM
